According to PMC12627342 (Journal of Advanced Research, 2025):

Key:
[1] = system: E. aerogenes (MDR); test: MIC assay; assay type: cell-based; conditions: Gram-negative
Summary of the method: (§1)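 Broth microdilution: test compound dissolved in physiological saline, two-fold serially diluted across wells (50 μL broth each). 50 μL bacterial suspension added (1.0 × 10⁶ CFU/mL). Incubation 16 h at 37 °C with constant agitation. MIC read visually together with absorbance at 600 nm. Each sample run in triplicate.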

[2] = system: E. coli ATCC 25922; test: MIC assay; assay type: cell-based; conditions: E. coli ATCC 25922, Gram-negative
Summary of the method: as §1

[3] = system: S. aureus (MDR); test: MIC assay; assay type: cell-based; conditions: Gram-positive
Summary of the method: as §1

[4] = system: B. subtilis ATCC 6633; test: MIC assay; assay type: cell-based; conditions: B. subtilis ATCC 6633, Gram-positive
Summary of the method: as §1

[5] = system: C. freundii (MDR); test: MIC assay; assay type: cell-based; conditions: Gram-negative
Summary of the method: as §1

[6] = system: A. baumannii (MDR); test: MIC assay; assay type: cell-based; conditions: Gram-negative
Summary of the method: as §1

[7] = system: Gram-positive bacteria; test: Geometric mean of MICs and selectivity index, Gram-positive bacteria; assay type: cell-based; conditions: geometric mean of MICs
[8] = system: Gram-negative bacteria; test: Geometric mean of MICs and selectivity index, Gram-negative bacteria; assay type: cell-based; conditions: geometric mean of MICs
[9] = system: all bacteria tested; test: Geometric mean of MICs and selectivity index, all bacteria; assay type: cell-based; conditions: geometric mean of MICs against all bacteria
Summary of the method: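 Geometric mean of the broth-microdilution MICs (μM) across all bacterial strains tested. It serves as the denominator of the selectivity index, SI = HC₅₀ (μM) / GM.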

[10] = Cytotoxicity assay; assay type: cell-based, human
Summary of the method: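 293T human embryonic kidney cells were seeded and grown 24 h, then exposed for 24 h to a concentration series of test compound in DMEM. CCK-8 reagent was added for 2 h at 37 °C, and absorbance was read at 450 nm. Five replicates per sample.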

[11] = system: human red blood cells (hRBCs); test: Hemolytic assay; assay type: cell-based; conditions: median hemolytic concentration, 5 % hRBCs, 1 h, 37 °C
Summary of the method: (§2)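 Human erythrocytes from heparinised blood, washed three times in PBS (centrifuged 1800 rpm, 4 °C, 5 min), used as a 5 % (v/v) suspension. Peptide two-fold dilutions in PBS, final 0.78–50 μM. Incubation 1 h at 37 °C, then 3000 rpm for 5 min; supernatant hemoglobin read at A405. Controls: PBS (0 %) and 1 % Triton X-100 (100 %). Five replicates; HC₅₀ derived as median hemolytic concentration.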

[12] = Plasma stability by HPLC; assay type: in vitro ADME; conditions: human, human plasma 25 % (v/v)
Summary of the method: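 An 8 mM aqueous stock of peptide (1 mL) was added to 3 mL of 25 % (v/v) human plasma and incubated at 37 °C with agitation, sampling from 0–48 h and up to 14 days. Each sample was quenched with an equal volume of 90 % acetonitrile/10 % TFA, cooled to 4 °C and spun at 10000 rpm for 10 min. Supernatant was quantified by HPLC against standard curves (0.0625–8 mM). Triplicates.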

[13] = Hemolytic assay; assay type: cell-based, human
Summary of the method: as §2

[14] = commercially available antimicrobial peptide drug; cited from earlier work

Substance | MIC [1] | MIC [2] | MIC [3] | MIC [4] | MIC [5] | MIC [6] | GM+ [7] | GM- [8] | GMall [9] | CC50 [10] | HC50 [11] | half-life at 2 mM [12] | hemolysis at 50 µM [13] | half-life [14]
Ac-GLFKFLRKFFNFIKR-NH2 [P-γ, Ac-GLFKFLRKFFNFIKR-NH2] | 50 µM | 12.5 µM | 50 µM | 12.5 µM | 50 µM | 12.5 µM | – | – | – | – | – | – | – | –
Ac-GLFKFLRKFFNKIKR-NH2 [P-β, Ac-GLFKFLRKFFNKIKR-NH2] | 12.5 µM | 6.25 µM | 6.25 µM | 6.25 µM | 6.25 µM | 6.25 µM | 6.25 µM | 7.43 µM | 7.02 µM | 28.2 µM | 136.69 µM | – | – | –
Ac-GLRKALRKFANKIKR-NH2 [P-α-05, Ac-GLRKALRKFANKIKR-NH2] | 50 µM | 50 µM | 50 µM | 25 µM | 50 µM | 50 µM | – | – | – | – | – | – | – | –
Ac-GLRKFLRKFFNKIKR-NH2 [P-α, Ac-GLRKFLRKFFNKIKR-NH2] | 12.5 µM | 6.25 µM | 6.25 µM | 6.25 µM | 6.25 µM | 6.25 µM | 6.25 µM | 14.87 µM | 7.02 µM | – | – | 15.3 h | 1.5% | –
Ac-GLRKILRKFINKIKR-NH2 [P-α-03, Ac-GLRKILRKFINKIKR-NH2] | 12.5 µM | 3.125 µM | 6.25 µM | 3.125 µM | 6.25 µM | 6.25 µM | – | – | – | – | – | – | – | –
Ac-GLRKLLRKFLNKIKR-NH2 [P-α-04, Ac-GLRKLLRKFLNKIKR-NH2] | 6.25 µM | 3.125 µM | 3.125 µM | 3.125 µM | 3.125 µM | 6.25 µM | 3.13 µM | 4.42 µM | 3.94 µM | 193 µM | >1000 µM | 17.4 h | – | –
Ac-GLRKMLRKFMNKIKR-NH2 [P-α-06, Ac-GLRKMLRKFMNKIKR-NH2] | 25 µM | 12.5 µM | 12.5 µM | 6.25 µM | 6.25 µM | 12.5 µM | – | – | – | – | – | – | – | –
Ac-GLRKVLRKFVNKIKR-NH2 [P-α-01, Ac-GLRKVLRKFVNKIKR-NH2] | 50 µM | 12.5 µM | 25 µM | 6.25 µM | 6.25 µM | 12.5 µM | – | – | – | – | – | – | – | –
Ac-GLWKWLRKFWNKIKR-NH2 [P-β-02, Ac-GLWKWLRKFWNKIKR-NH2] | 25 µM | 12.5 µM | 25 µM | 6.25 µM | 12.5 µM | 12.5 µM | – | – | – | – | – | – | – | –
Polymyxin B [reference compound] | – | 0.78 µM | 25 µM | 1.56 µM | – | 0.78 µM | – | – | – | – | – | – | – | –
polymyxin E | – | – | – | – | – | – | – | – | – | – | – | – | – | 0.39 h
